This is an account of results in ChEMBL document CHEMBL4834441, “Design, synthesis and biological evaluation of a series of iron and copper chelating deferiprone derivatives as new agents active against Candida albicans” (Bioorg Med Chem Lett, 2021).

In brackets after ≈: the same amount, converted by molar mass. Activity calls are given as the source filed them. Bounds are passed on as bounds.

The test system of series [1] is Candida albicans. Kind of series: Antibiofilm activity against Candida albicans ATCC 10231 assessed as inhibition of biofilm formation. Format: functional. In a few lines:
(§1)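 C. albicans ATCC 10231 biofilm, tested during formation and as mature (48 h) biofilm; compounds tested up to 128 μg/mL. BMIC50 taken as lowest concentration giving 50% decrease of biofilm relative to untreated growth control; three independent experiments in triplicate, median reported.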

In series [2] the test system is Candida albicans. Kind of series: Antibiofilm activity against Candida albicans ATCC 10231 assessed as reduction in mature biofilm. Format: functional. In short, it runs like this:
as §1

The nature of series [3]: Metal chelating activity assessed as Fe3+-compound complex formation by UV-visible spectrophotometry. In short, it runs like this: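 Stoichiometry of ligand–Fe3+ complex found by Job's method of continuous variations from UV titration spectra, Job's plot read at 302 nm; stability constant (logKstab) then calculated by UV–Vis spectroscopy for the determined stoichiometry.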

Series [4] deals with Candida albicans. The experiment in a line: Antifungal activity against Candida albicans ATCC 10231. Format: functional. In a few lines:
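Planktonic C. albicans ATCC 10231 cells; compounds tested up to 128 μg/mL. MIC50 defined as lowest concentration producing 50% growth inhibition; three independent experiments, each in triplicate, values given as median.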

The nature of series [5]: Toxicity in Galleria mellonella larvae assessed as survival at 512 ug/ml measured after 72 hrs relative to control. The note with it: at 512 µg/mL. In a few lines:
(§2)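 G. mellonella larvae were injected with 20 μL of compound in sterile water containing less than 1% v/v DMSO, into the last left pro-leg. Doses were 32–512 µg/mL. Survival was scored at 24, 48 and 72 h and is given as the mean percentage of three independent experiments.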

Series [6] in a line: Toxicity in Galleria mellonella larvae assessed as survival at 32 ug/ml measured after 48 hrs relative to control. The note with it: at 32 µg/mL. In short, it runs like this: as §2
The nature of series [7]: Metal chelating activity assessed as stoichiometry ratio of 1:1 for Fe3+-compound complex formation by UV-visible spectrophotometry.
Series [8] in a line: Toxicity in Galleria mellonella larvae assessed as survival at 128 ug/ml measured after 24 hrs relative to control. The note with it: at 128 µg/mL. In a few lines:
as §2

For series [9], the system named is Candida albicans. The experiment in a line: Antibiofilm activity against Candida albicans ATCC 10231 assessed as inhibition of biofilm formation in presence of Cu2+. Format: functional, organism-based. The note with it: dose 8-128 µg/ml. In a few lines: (§3)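 C. albicans ATCC 10231 biofilm-formation assay run in culture medium enriched with increasing concentrations of Fe3+ or Cu2+. BMIC50 is the lowest drug concentration giving a 50% decrease of biofilm relative to the untreated growth control. Three independent experiments in triplicate; data reported as percentage of inhibition ± standard deviation.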

Series [10] can be described thus: Toxicity in Galleria mellonella larvae assessed as survival at 64 ug/ml measured after 72 hrs relative to control. The note with it: at 64 µg/mL. In a few lines:
as §2

A short description of series [11]: Toxicity in Galleria mellonella larvae assessed as survival at 512 ug/ml measured after 48 hrs relative to control. The note with it: at 512 µg/mL. In short, it runs like this:
as §2

Series [12] can be described thus: Toxicity in Galleria mellonella larvae assessed as survival at 512 ug/ml measured after 24 hrs relative to control. The note with it: at 512 µg/mL. In a few lines: as §2
Series [13] in a line: Toxicity in Galleria mellonella larvae assessed as survival at 256 ug/ml measured after 48 hrs relative to control. The note with it: at 256 µg/mL. In a few lines:
as §2

A short description of series [14]: Toxicity in Galleria mellonella larvae assessed as survival at 256 ug/ml measured after 72 hrs relative to control. The note with it: at 256 µg/mL. In a few lines:
as §2

The nature of series [15]: Metal chelating activity assessed as Cu2+-compound complex formation by UV-visible spectrophotometry. In a few lines: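 UV–Vis spectroscopic titration of the ligand with Cu2+. The stability constant was calculated from the spectra once the 1:1 stoichiometry was known, and is reported as logKstab ±.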
A short description of series [16]: Toxicity in Galleria mellonella larvae assessed as survival at 32 ug/ml measured after 24 hrs relative to control. The note with it: at 32 µg/mL. In short, it runs like this:
as §2

A short description of series [17]: Toxicity in Galleria mellonella larvae assessed as survival at 128 ug/ml measured after 72 hrs relative to control. The note with it: at 128 µg/mL. In short, it runs like this:
as §2

Series [18] in a line: Toxicity in Galleria mellonella larvae assessed as survival at 128 ug/ml measured after 48 hrs relative to control. The note with it: at 128 µg/mL. In a few lines:
as §2

Series [19] is described as follows: Metal chelating activity assessed as stoichiometry ratio of 1:1 for Cu2+-compound complex formation by UV-visible spectrophotometry.
A short description of series [20]: Toxicity in Galleria mellonella larvae assessed as survival at 64 ug/ml measured after 24 hrs relative to control. The note with it: at 64 µg/mL. In a few lines:
as §2

In series [21] the test system is Candida albicans. The experiment in a line: Antibiofilm activity against Candida albicans ATCC 10231 assessed as inhibition of biofilm formation in presence of Fe3+. Format: functional, organism-based. The note with it: dose 8-128 µg/ml. In a few lines: as §3
A short description of series [22]: Toxicity in Galleria mellonella larvae assessed as survival at 256 ug/ml measured after 24 hrs relative to control. The note with it: at 256 µg/mL. In a few lines:
as §2

A short description of series [23]: Toxicity in Galleria mellonella larvae assessed as survival at 32 ug/ml measured after 72 hrs relative to control. The note with it: at 32 µg/mL. In short, it runs like this: as §2
Series [24] in a line: Toxicity in Galleria mellonella larvae assessed as survival at 64 ug/ml measured after 48 hrs relative to control. The note with it: at 64 µg/mL. In short, it runs like this: as §2

As to `Cc1c(OCc2ccccc2)c(=O)ccn1CCCCc1ccccc1`, the MBIC50 with Candida albicans [1] and with Candida albicans [2] was more than 128 µg/mL each time. For the same compound, the outcome in [3] was Active. For the same compound, the MIC50 in the series with Candida albicans [4] is more than 128 µg/mL.
With `Cc1c(O)c(=O)ccn1CCCCNC(=O)Cc1ccccc1`, the MBIC50 in the series with Candida albicans [1] and in the series on Candida albicans [2] was more than 128 µg/mL in each case. This compound also had an MIC50 in the series with Candida albicans [4] of more than 128 µg/mL.
Regarding `Cc1c(O)c(=O)ccn1CCCn1ccnc1.Cl`, the MBIC50 in the series with Candida albicans [1] and in the series on Candida albicans [2] was more than 128 µg/mL throughout. Also, in the series on Candida albicans [4], the MIC50 was more than 128 µg/mL.
In the case of `Cc1c(O)c(=O)ccn1CCCc1ccccc1.Cl`, the MBIC50 in the series with Candida albicans [1] was 32 µg/mL; in the series on Candida albicans [2] it was more than 128 µg/mL. The MIC50 against Candida albicans [4] amounted to 32 µg/mL.
Consider `Cc1c(O)c(=O)ccn1CCCCc1ccccc1.Cl`, for which the MBIC50 in the series with Candida albicans [1] is 16 µg/mL; in the series with Candida albicans [2] it was more than 128 µg/mL. Besides, the survival at 72 h in [5] was 86%; in series [10], 100%; in series [14], 100%; in series [17], 100%; in series [23], 100%. In addition, the survival at 48 h in [6] amounted to 100%; in series [11], 96%; in series [13], 100%; in [18] it was 100%; in series [24], 100%. In addition, the result in series [7], in series [15], in series [19] and in [3] was Active. The survival at 24 h in [8], in series [12], in [16], in series [20] and in series [22] was 100% in each case. The inhibition entry with Candida albicans [9] and in the series with Candida albicans [21] was “Dose-Dependent Effect” throughout. This compound came in with an MIC50 in the series with Candida albicans [4] of 16 µg/mL.
Turning to `Cc1c(OCc2ccccc2)c(=O)ccn1CCCCn1ccc(=O)c(OCc2ccccc2)c1C`, the figures for the MBIC50 in the series with Candida albicans [1] and in the series on Candida albicans [2] were 128 µg/mL and more than 128 µg/mL, respectively. Moreover, the MIC50 against Candida albicans [4] is more than 128 µg/mL.
The matching figures for `COc1ccccc1Cn1ccc(=O)c(O)c1C.Cl`: more than 128 µg/mL, more than 128 µg/mL and more than 128 µg/mL.
The corresponding values for `Cc1c(O)c(=O)ccn1CCCCCn1ccc(=O)c(O)c1C.Cl.Cl` are 128 µg/mL, more than 128 µg/mL and more than 128 µg/mL.
Regarding `Cc1c(OCc2ccccc2)c(=O)ccn1CCCCNC(=O)C(C)c1ccc(C(=O)c2ccccc2)cc1` (centres undefined), the MBIC50 in the series on Candida albicans [1] and with Candida albicans [2] was more than 128 µg/mL throughout. This compound yielded an MIC50 in the series on Candida albicans [4] of more than 128 µg/mL.
Regarding `Cc1c(OCc2ccccc2)c(=O)ccn1CCCn1ccnc1`, the MBIC50 in the series with Candida albicans [1] and with Candida albicans [2] was more than 128 µg/mL in each case. In addition, the MIC50 with Candida albicans [4] was more than 128 µg/mL.
For `Cc1c(O)c(=O)ccn1CCCCCCn1ccc(=O)c(O)c1C.Cl.Cl`, the MBIC50 with Candida albicans [1] and in the series on Candida albicans [2] was more than 128 µg/mL throughout. In the series with Candida albicans [4], the MIC50 is more than 128 µg/mL.
For the compound `Cc1c(OCc2ccccc2)c(=O)ccn1CCCCCn1ccc(=O)c(OCc2ccccc2)c1C`, the MBIC50 in the series with Candida albicans [1] and in the series with Candida albicans [2] was more than 128 µg/mL each time. For the same compound, in the series with Candida albicans [4], the MIC50 was more than 128 µg/mL.
In the case of `Cc1c(OCc2ccccc2)c(=O)ccn1CCCc1ccccc1`, the MBIC50 with Candida albicans [1] and in the series on Candida albicans [2] was more than 128 µg/mL each time. In the series on Candida albicans [4], this compound showed an MIC50 of more than 128 µg/mL.
Consider `Cc1c(OCc2ccccc2)c(=O)ccn1CCCCNC(=O)Cc1ccc(CC(C)C)cc1`, for which the MBIC50 is 64 µg/mL in the series with Candida albicans [1] and more than 128 µg/mL in the series on Candida albicans [2]. This compound gave an MIC50 in the series with Candida albicans [4] of more than 128 µg/mL.
The corresponding values for `Cc1c(OCc2ccccc2)c(=O)ccn1CCCCCCn1ccc(=O)c(OCc2ccccc2)c1C` are more than 128 µg/mL, more than 128 µg/mL and more than 128 µg/mL.
Take `Cc1c(OCc2ccccc2)c(=O)ccn1CCCCNC(=O)C(C)c1ccc(CC(C)C)cc1` (centres undefined): the MBIC50 with Candida albicans [1] was 32 µg/mL; in the series with Candida albicans [2], more than 128 µg/mL. Also, the result in series [3] was Active. In addition, in the series on Candida albicans [4], the MIC50 was more than 128 µg/mL.
For `Cc1c(O)c(=O)ccn1CCCCNC(=O)Cc1ccc(CC(C)C)cc1`, the MBIC50 turned out to be 64 µg/mL in the series on Candida albicans [1] and 128 µg/mL in the series with Candida albicans [2]. This compound registered an MIC50 with Candida albicans [4] of 8 µg/mL (≈ 21.6 µM).
The matching figures for `Cc1c(O)c(=O)ccn1CCCCNC(=O)C(C)c1ccc(C(=O)c2ccccc2)cc1` (centres undefined): 128 µg/mL, more than 128 µg/mL and more than 128 µg/mL.
Consider `Cc1c(OCc2ccccc2)c(=O)ccn1CCCCNC(=O)Cc1ccccc1`, for which the MBIC50 in the series on Candida albicans [1] and in the series on Candida albicans [2] was more than 128 µg/mL in each case. The compound further had an MIC50 in the series with Candida albicans [4] of more than 128 µg/mL.
On to `Cc1c(O)c(=O)ccn1CCCCn1ccc(=O)c(O)c1C.Cl.Cl`, for which the MBIC50 in the series on Candida albicans [1] and in the series with Candida albicans [2] was more than 128 µg/mL in each case. Also, in the series on Candida albicans [4], the MIC50 is more than 128 µg/mL.
On to `Cc1c(O)c(=O)ccn1C` [DEFERIPRONE], for which the MBIC50 with Candida albicans [1] amounted to 32 µg/mL; in the series with Candida albicans [2], 128 µg/mL. Besides, the MIC50 against Candida albicans [4] came out at 128 µg/mL (≈ 920 µM).
For `COc1ccccc1Cn1ccc(=O)c(OCc2ccccc2)c1C`, the MBIC50 with Candida albicans [1] and in the series on Candida albicans [2] was more than 128 µg/mL each time. Further, the MIC50 in the series on Candida albicans [4] is more than 128 µg/mL.
In the case of `Cc1c(O)c(=O)ccn1CCCCNC(=O)C(C)c1ccc(CC(C)C)cc1` (centres undefined), the figures for the MBIC50 in the series with Candida albicans [1] and in the series with Candida albicans [2] were 128 µg/mL and more than 128 µg/mL, respectively. The outcome in series [15] and in series [3] was Active. Besides, the MIC50 in the series with Candida albicans [4] turned out to be 4 µg/mL (≈ 10.4 µM).
